Results published in PMC7003739 (Clinical Pharmacology in Drug Development, 2019).
Marks after values point to notes of the source that are not given here.

What was measured:
[1] = 15 mg BID over 14 days, healthy volunteers; cited from earlier work
Urinary PK = type: in vivo, human; settings: for Ae6, arithmetic mean (SD) / Ae12, arithmetic mean (SD) / Ae24%, arithmetic mean (SD) / CLR, arithmetic mean (SD) / CLR, geometric mean (%CV) / CLR, median: Cohort A
[2] = humans; cited from earlier work
[3] = Plasma PK after single oral doses; type: in vivo, human; settings: for AUCinf, arithmetic mean (SD) / AUCinf, geometric mean (%CV) / Cmax, arithmetic mean (SD) / Cmax, geometric mean (%CV) / tmax, median (range) / t½, arithmetic mean (SD): n=6; for tmax, J‐W difference of median: Japanese‐Western
Summary of the method: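 Healthy Japanese and Western volunteers took single oral doses of 1, 5 and 30 mg or placebo with 240 mL water on days 1, 4 and 7, with a 2-day washout. Heparinized blood was taken predose and at 0.25–48 h, centrifuged within 30 min at 4°C, and the plasma frozen at –20°C. Assay was LC-MS/MS (0.100–350 ng/mL), with values below the quantification limit set to zero. Japanese/Western geometric mean ratios came from log-scale ANOVA.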

[4] = Plasma PK after single and multiple doses; type: in vivo, human; settings: Japanese, Cohort B; for AUCτ, arithmetic mean (SD) / AUCτ, geometric mean (%CV): τ 12 hours
Safety and tolerability = type: in vivo, human
Summary of the method: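 Healthy Japanese volunteers (Cohort B) were randomised 3:1 to a single oral 15 mg test compound dose or matching placebo on day 1, then 15 mg BID for 5 days (single dose on the last day) or placebo. Adverse events (intensity and treatment relatedness), clinical observations and vital signs were monitored throughout. ECG was done at specified post-dose times. Physical examination was on day 0 and 72 h after the final dose.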

[5] = Japanese, Cohort B, single 15 mg dose
[6] = Japanese, single oral 1 mg, n=6
[7] = Japanese, single oral 5 mg, n=5
[8] = Japanese, single oral 5 mg, n=6
[9] = Japanese, single oral 30 mg, n=6
[10] = Western, single oral 30 mg, n=6
[11] = Japanese, single oral 1 mg, Cohort A
[12] = Japanese, single oral 5 mg, Cohort A
[13] = Japanese, single oral 30 mg, Cohort A
[14] = Western, single oral 1 mg, Cohort A
[15] = Western, single oral 5 mg, Cohort A
[16] = Western, single oral 30 mg, Cohort A
[17] = day 8 multiple dose 15 mg BID for 5 days, n=6
[18] = Cohort B Japanese, 15 mg BID, N=6

C[C@@H]1CCN(C(=O)CC#N)C[C@@H]1N(C)c1ncnc2[nH]ccc12 [tofacitinib]
effect on glomerular filtration rate [1]: did not alter the glomerular filtration rate
CLR reduction after multiple‐dose vs single‐dose administration, average (Urinary PK; Japanese, Cohort B, 15 mg): 24%
CLR, geometric mean [SD] (Urinary PK; Japanese, Cohort B, multiple dose 15 mg BID): 120 mL/min
Ae24%, arithmetic mean (SD) percentage of unchanged tofacitinib excreted in urine 24 hours after dose (Urinary PK; [5]): 27.1%
CLR, geometric mean [SD] (Urinary PK; [5]): 158 mL/min
Mean CLR decrease with increasing dose (Urinary PK; Japanese, single doses 1 to 30 mg (162 to 148 mL/min)): 8.6%
Ae6, arithmetic mean (SD) (Urinary PK; [6]): 0.191 (0.0469) mg
Ae12, arithmetic mean (SD) (Urinary PK; [6]): 0.215 (0.0527) mg
Ae24%, arithmetic mean (SD) (Urinary PK; [6]): 22.0%
CLR, arithmetic mean (SD) (Urinary PK; [6]): 166 (45.2) mL/min
CLR, geometric mean (%CV) (Urinary PK; [6]): 162 (27) mL/min
CLR, median (Urinary PK; [6]): 144 mL/min
Ae24%, arithmetic mean (SD) (Urinary PK; Japanese, single oral 1 mg, n=6, listed as Tofacitinib): 22.0 (5.34) %
Ae12, arithmetic mean (SD) (Urinary PK; [7]): 0.995 ^c (0.367) mg
Ae24%, arithmetic mean (SD) (Urinary PK; [7]): 20.4%
CLR, geometric mean (%CV) (Urinary PK; [7]): 134 ^c (25) mL/min
Ae24%, arithmetic mean (SD) (Urinary PK; Japanese, single oral 5 mg, n=5, listed as Tofacitinib): 20.4 ^c (7.51) %
Ae6, arithmetic mean (SD) (Urinary PK; [8]): 0.890 (0.327) mg
CLR, arithmetic mean (SD) (Urinary PK; [8]): 137 (33.8) mL/min
CLR, median (Urinary PK; [8]): 136 mL/min
Ae6, arithmetic mean (SD) (Urinary PK; [9]): 5.59 (0.832) mg
Ae12, arithmetic mean (SD) (Urinary PK; [9]): 6.46 (0.791) mg
Ae24%, arithmetic mean (SD) (Urinary PK; [9]): 22.5%
CLR, arithmetic mean (SD) (Urinary PK; [9]): 153 (41.8) mL/min
CLR, geometric mean (%CV) (Urinary PK; [9]): 148 (27) mL/min
CLR, median (Urinary PK; [9]): 149 mL/min
Ae24%, arithmetic mean (SD) (Urinary PK; Japanese, single oral 30 mg, n=6, listed as Tofacitinib): 22.5 (3.00) %
Mean CLR decrease with increasing dose (Urinary PK; Western, single doses 1 to 30 mg (160 to 124 mL/min)): 22.5%
Ae24%, arithmetic mean (SD) (Urinary PK; Western, single oral 1 mg, n=5): 21.2%
CLR, geometric mean (%CV) (Urinary PK; Western, single oral 1 mg, n=5): 160 ^c (11) mL/min
Ae24%, arithmetic mean (SD) (Urinary PK; Western, single oral 1 mg, n=5, listed as Tofacitinib): 21.2 ^c (0.865) %
Ae6, arithmetic mean (SD) (Urinary PK; Western, single oral 1 mg, n=6): 0.169 (0.0128) mg
Ae12, arithmetic mean (SD) (Urinary PK; Western, single oral 1 mg, n=6): 0.199 (0.0127) mg
CLR, arithmetic mean (SD) (Urinary PK; Western, single oral 1 mg, n=6): 161 (17.7) mL/min
CLR, median (Urinary PK; Western, single oral 1 mg, n=6): 158 mL/min
Ae12, arithmetic mean (SD) (Urinary PK; Western, single oral 5 mg, n=5): 0.919 ^c (0.265) mg
Ae24%, arithmetic mean (SD) (Urinary PK; Western, single oral 5 mg, n=5): 19.9%
CLR, geometric mean (%CV) (Urinary PK; Western, single oral 5 mg, n=5): 136 ^c (29) mL/min
Ae24%, arithmetic mean (SD) (Urinary PK; Western, single oral 5 mg, n=5, listed as Tofacitinib): 19.9 ^c (5.15) %
Ae6, arithmetic mean (SD) (Urinary PK; Western, single oral 5 mg, n=6): 0.744 (0.224) mg
CLR, arithmetic mean (SD) (Urinary PK; Western, single oral 5 mg, n=6): 141 (40.6) mL/min
CLR, median (Urinary PK; Western, single oral 5 mg, n=6): 148 mL/min
Ae6, arithmetic mean (SD) (Urinary PK; [10]): 4.15 (1.11) mg
Ae12, arithmetic mean (SD) (Urinary PK; [10]): 5.63 (1.28) mg
Ae24%, arithmetic mean (SD) (Urinary PK; [10]): 19.8%
CLR, arithmetic mean (SD) (Urinary PK; [10]): 127 (30.1) mL/min
CLR, geometric mean (%CV) (Urinary PK; [10]): 124 (24) mL/min
CLR, median (Urinary PK; [10]): 127 mL/min
Ae24%, arithmetic mean (SD) (Urinary PK; Western, single oral 30 mg, n=6, listed as Tofacitinib): 19.8 (4.11) %
percentage of unchanged tofacitinib excreted in urine (Urinary PK; over 24 hours after single‐dose administration, across doses and ethnicities): approximately 20%
contribution of renal clearance to clearance [2]: approximately 30%
differences in systemic exposure (Cmax, AUCinf) between Japanese and Western volunteers ([3]; 1, 5, 30 mg single doses, analysis of variance): No significant differences
AUCinf, arithmetic mean (SD) [3, 11]: 22.8 (6.37) ng ⋅ h/mL
AUCinf, geometric mean (%CV) [3, 11]: 22.0 (28) ng ⋅ h/mL
Cmax, arithmetic mean (SD) [3, 11]: 7.38 (1.05) ng/mL
Cmax, geometric mean (%CV) [3, 11]: 7.32 (14) ng/mL
tmax, median (range) [3, 11]: 0.75 (0.50‐2.00) h
t½, arithmetic mean (SD) [3, 11]: 1.96 (0.240) h
AUCinf, arithmetic mean (SD) [3, 12]: 114 (25.5) ng ⋅ h/mL
AUCinf, geometric mean (%CV) [3, 12]: 111 (22) ng ⋅ h/mL
Cmax, arithmetic mean (SD) [3, 12]: 43.1 (15.0) ng/mL
Cmax, geometric mean (%CV) [3, 12]: 41.3 (35) ng/mL
tmax, median (range) [3, 12]: 0.50 (0.50‐1.00) h
t½, arithmetic mean (SD) [3, 12]: 2.49 (0.570) h
AUCinf, arithmetic mean (SD) [3, 13]: 775 (203) ng ⋅ h/mL
AUCinf, geometric mean (%CV) [3, 13]: 754 (26) ng ⋅ h/mL
Cmax, arithmetic mean (SD) [3, 13]: 324 (82.7) ng/mL
Cmax, geometric mean (%CV) [3, 13]: 315 (25) ng/mL
tmax, median (range) [3, 13]: 0.50 (0.50‐1.00) h
t½, arithmetic mean (SD) [3, 13]: 3.14 (0.497) h
tmax, J‐W difference of median ([3]; single oral 1 mg, Cohort A): 0.00 h
tmax, J‐W difference of median ([3]; single oral 5 mg, Cohort A): 0.00 h
tmax, J‐W difference of median ([3]; single oral 30 mg, Cohort A): 0.00 h
AUCinf, arithmetic mean (SD) [3, 14]: 22.9 (2.52) ng ⋅ h/mL
AUCinf, geometric mean (%CV) [3, 14]: 22.8 (11) ng ⋅ h/mL
Cmax, arithmetic mean (SD) [3, 14]: 7.53 (1.69) ng/mL
Cmax, geometric mean (%CV) [3, 14]: 7.36 (22) ng/mL
tmax, median (range) [3, 14]: 0.75 (0.50‐1.00) h
t½, arithmetic mean (SD) [3, 14]: 2.14 (0.210) h
AUCinf, arithmetic mean (SD) [3, 15]: 120 (16.8) ng ⋅ h/mL
AUCinf, geometric mean (%CV) [3, 15]: 119 (14) ng ⋅ h/mL
Cmax, arithmetic mean (SD) [3, 15]: 36.0 (9.78) ng/mL
Cmax, geometric mean (%CV) [3, 15]: 34.9 (27) ng/mL
tmax, median (range) [3, 15]: 0.50 (0.50‐2.00) h
t½, arithmetic mean (SD) [3, 15]: 2.85 (0.691) h
AUCinf, arithmetic mean (SD) [3, 16]: 797 (131) ng ⋅ h/mL
AUCinf, geometric mean (%CV) [3, 16]: 788 (16) ng ⋅ h/mL
Cmax, arithmetic mean (SD) [3, 16]: 269 (47.9) ng/mL
Cmax, geometric mean (%CV) [3, 16]: 265 (18) ng/mL
tmax, median (range) [3, 16]: 0.50 (0.50‐1.00) h
t½, arithmetic mean (SD) [3, 16]: 3.50 (0.349) h
geometric mean Cmax in Japanese higher than in Western volunteers ([3]; single 5 and 30 mg doses, Cohort A): approximately 19%
increase of systemic exposure with dose ([3]; single oral doses 1, 5, 30 mg): approximately dose‐proportional
drug accumulation upon repeat dosing ([4]; 15 mg BID): negligible drug accumulation
time to steady state plasma concentration ([4]; 15 mg BID for 5 days): ≤ 24 h
AUCinf, arithmetic mean (SD) ([4]; day 1 single dose 15 mg, n=6): 417 (133) ng ⋅ h/mL
AUCinf, geometric mean (%CV) ([4]; day 1 single dose 15 mg, n=6): 399 (32) ng ⋅ h/mL
Cmax, arithmetic mean (SD) ([4]; day 1 single dose 15 mg, n=6): 149 (50.6) ng/mL
Cmax, geometric mean (%CV) ([4]; day 1 single dose 15 mg, n=6): 141 (34) ng/mL
tmax, median (range) ([4]; day 1 single dose 15 mg, n=6): 0.75 (0.50‐1.00) h
t½, arithmetic mean (SD) ([4]; day 1 single dose 15 mg, n=6): 3.14 (0.672) h
AUCτ, arithmetic mean (SD) ([4]; day 1 single dose 15 mg, n=6): 403 (128) ng ⋅ h/mL
AUCτ, geometric mean (%CV) ([4]; day 1 single dose 15 mg, n=6): 387 (32) ng ⋅ h/mL
Cmax, arithmetic mean (SD) [4, 17]: 143 (45.9) ng/mL
Cmax, geometric mean (%CV) [4, 17]: 136 (32) ng/mL
tmax, median (range) [4, 17]: 0.75 (0.50‐1.00) h
t½, arithmetic mean (SD) [4, 17]: 3.28 (0.544) h
AUCτ, arithmetic mean (SD) [4, 17]: 457 (116) ng ⋅ h/mL
AUCτ, geometric mean (%CV) [4, 17]: 445 (25) ng ⋅ h/mL
Constipation, n (all causality) (Safety and tolerability; [18]): 1
Hunger, n (all causality) (Safety and tolerability; [18]): 2
Skin irritation, n (all causality) (Safety and tolerability; [18]): 1
adverse events of moderate intensity: skin irritation, events (Safety and tolerability; Cohort B, single dose 15 mg, not considered related to study treatment): 1
renal function (individual creatinine levels) following repeat administration (Safety and tolerability; Japanese, Cohort B, 15 mg BID): renal function remained unaffected
changes in vital signs or ECG measurements (Safety and tolerability; whole study): no clinically significant changes
clinically significant laboratory abnormalities (Safety and tolerability; whole study): no volunteers had clinically significant laboratory abnormalities
serious adverse events or deaths (Safety and tolerability; whole study, Cohorts A and B): No serious adverse events or deaths were reported
